High-throughput results (PubChem)
Lmaj promast: inhibitors of Leishmania major promastigote growth; inhibition, % at 10 µM; actives 9% (n = 200,000); AID 1063; Leishmania major promastigotes, resazurin fluorescence viability;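 further: promastigotes grown with compound for 44 hours at 28 °C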
Rad51 HR inh: Rad51 (human) homologous recombination inhibition | actives 0.085% (n = 200,000) | AID 1385 | Q06609 | hRad51 DNA strand exchange, fluorescence dequenching | inhibition, % at 10 µM;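 active means inhibition above 40% at the single screening dose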
Target sequence (Q06609 whole entry, looked up): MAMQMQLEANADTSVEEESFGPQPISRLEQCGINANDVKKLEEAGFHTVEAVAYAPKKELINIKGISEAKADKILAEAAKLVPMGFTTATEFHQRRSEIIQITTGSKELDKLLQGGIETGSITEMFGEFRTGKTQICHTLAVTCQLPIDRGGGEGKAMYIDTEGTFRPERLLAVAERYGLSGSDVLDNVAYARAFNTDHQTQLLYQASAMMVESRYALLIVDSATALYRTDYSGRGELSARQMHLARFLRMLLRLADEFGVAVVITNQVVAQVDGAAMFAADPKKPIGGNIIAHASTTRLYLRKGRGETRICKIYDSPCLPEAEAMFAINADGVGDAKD
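Read-out basis: percent inhibition relative to plate controls and blanks / Assay system: human Rad51 nucleoprotein filaments preassembled on unlabelled ssDNA / Timing: filaments 15 min 37 °C, then compound 30 min / Control set: per-plate controls and blanks / Technique: fluorescence dequenching at 485/520 nm / Compound: 10 µM final, single point / Also added: Fluorescein- and BHQ1-tagged 47-mer duplex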
CHOP inhibitor: inhibitors of CHOP induction in ER stress response. AID 2732. actives 3.8% (n = 220,000). CHO-K1 CHOP-promoter luciferase, tunicamycin-induced, 15-18 h. inhibition, % at 10 µM;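 active means compounds that reduced the stress-induced luciferase reporter signal by more than about 70% of percent inhibition, limit read from the data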
Arbovirus inh: antivirals against arbovirus infection. inhibition, % at 10 µM. AID 1251. arbovirus infection cell-based antiviral screen. actives 0.37% (n = 200,000); in the data active means inhibition above about 30%
Wee1 stabilizer: inhibitors of human Wee1 degradation | HeLa Luc-Wee1K328M stability, luciferase luminescence; 100% = proteasome inhibitor MG132 effect | reporter increase, % at 5 µM | actives 1.2% (n = 220,000) | P30291;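 active means activation above the mean of all tested compounds plus 3 SD, set per screening run, cut at about 8.8% in these data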;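 further: cells exposed to compound for 20 h before luminescence read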
PKD1 inh: inhibitors of human PKD1 kinase; actives 0.056% (n = 200,000); AID 797; inhibition, % (no concentration beside the values); Q15139; PKD1 kinase fluorescence polarization assay
Wee1 degr conf: confirmation of human Wee1 degradation inhibitors; shares compounds with Wee1 stabilizer; HeLa Luc-Wee1K328M degradation, luminescence; vehicle 0%, proteasome-blocked wells 100%; activation, % at 5 µM; actives 4% (n = 1,100); AID 1410; in the data active means activation above about 8.9%
Each line names hits and unclear results; the compound was inactive in the other large screens (follow-up assays come after a bar, where shown). The list is not random: actives were taken first. Their share in the collection is about 12%. Unless noted, no stated cut-off is given here; in the data, active means inhibition above about 50%; inactive means the rest.

COc1ccc(C2CC3(CC(C)(C)NC(=O)N3)Oc3cc(O)ccc32)cc1 (stereo unspecified)	none
C#CCNC(=O)C1CCN(c2cc(C)nc(-c3ccccc3)n2)CC1	Wee1 stabilizer 12 | Wee1 degr conf inactive
COC(=O)CC1C(=O)NCCN1C(=O)CSc1nc2ccccc2o1 (stereo unspecified)	Wee1 stabilizer 12.4 | Wee1 degr conf inactive
C/C(N)=C(/C#N)C(=O)CSc1nnc(NC(C)C)s1	none
c1ccc(Nc2nc(NCc3ccco3)c3ccccc3n2)cc1	none (no result: Lmaj promast, Arbovirus inh, PKD1 inh)
N#Cc1ccccc1OCC(=O)NC(=O)NCc1ccccc1	Wee1 stabilizer 15.2 | Wee1 degr conf inactive
O=C(Nc1ccc(N2CCCCC2)cc1)c1ccc(F)cc1	Wee1 stabilizer 11 | Wee1 degr conf inactive
Cc1ccc2nc(-c3ccc4c(c3)NC(=O)CO4)cn2c1	Wee1 stabilizer 20.3 (no result: Lmaj promast, Arbovirus inh, PKD1 inh) | Wee1 degr conf inactive
COC(=O)COc1cc(C)cc2oc(=O)c(CC(=O)OC)c(C)c12	none
Nc1nnc(-c2ccc(Cl)cc2Cl)s1	none
O=C(NNC(=O)c1sccc1-n1cccc1)Nc1ccc(F)cc1	none
O=C(Nc1cccc(Cl)c1)Nc1ccc(Br)cc1F	Lmaj promast 68, CHOP inhibitor 91, Wee1 stabilizer 13 | Wee1 degr conf inactive
CN(c1ccccc1)S(=O)(=O)c1cccc(NC(=O)C2CC(=O)N(Cc3ccccc3)C2)c1 (stereo unspecified)	none (no result: Lmaj promast, Rad51 HR inh, Arbovirus inh, PKD1 inh)
O=C(OC1CCCCC1=O)c1cc(Cl)ccc1[N+](=O)[O-] (stereo unspecified)	none
O=C(Nc1ccc(Cl)c(Cl)c1)Nc1nccs1	CHOP inhibitor 79, Wee1 stabilizer 14 (no result: Lmaj promast, Arbovirus inh, PKD1 inh) | Wee1 degr conf 25
Cc1c(NC(=O)C(C)OC(=O)c2cccs2)c(=O)n(-c2ccccc2)n1C (stereo unspecified)	Wee1 stabilizer 29.8 | Wee1 degr conf inactive
CC1(C)NC(=O)N(CCCCOc2ccccc2[N+](=O)[O-])C1=O	Wee1 stabilizer 11 | Wee1 degr conf inactive
CCOC(=O)C1(Cc2ccc(Cl)cc2)CCN(C(=O)c2cc(C)nc(C)n2)CC1	none (no result: Rad51 HR inh)
COc1ccc(C2=NN(C(=O)CN3CCCCC3)C(c3ccc(OC)cc3)C2)cc1 (stereo unspecified)	Wee1 stabilizer 13.3 (no result: Lmaj promast, Arbovirus inh, PKD1 inh) | Wee1 degr conf inactive
O=C(NCc1ccc(OC(F)(F)F)cc1)C12CN(Cc3ccccc3)CC1C(c1cccc([N+](=O)[O-])c1)=NO2 (stereo unspecified)	Wee1 stabilizer 26.4 | Wee1 degr conf inactive
CC1(C)C2C/C(=N\O)C(C)(/[N+]([O-])=C/c3cccc([N+](=O)[O-])c3)CC21 (stereo unspecified)	none
CC(C)(C)Sc1ccccc1S(=O)(=O)C(C)(C)C	Wee1 stabilizer 13.1 (no result: Lmaj promast, Arbovirus inh, PKD1 inh) | Wee1 degr conf inactive
Nc1c(C(=O)OCC(=O)NCc2ccccc2)[nH]c(=O)[nH]c1=O	none (no result: Lmaj promast, Arbovirus inh, PKD1 inh)
CCNc1nc(Oc2ccc(F)cc2)cc(C(F)(F)F)n1	none
COc1ccc(C(O)P(=O)(OC(C)C)OC(C)C)c(OC)c1 (stereo unspecified)	none (no result: Lmaj promast, Arbovirus inh, PKD1 inh)
Cc1[nH]c2c(ccc3cccnc32)c1C	none (no result: Lmaj promast, Arbovirus inh, PKD1 inh)
COc1ccc(-c2c(C#N)c(SCC(=O)c3cc4ccccc4oc3=O)nc(C)c2C(=O)Nc2ccccc2)cc1	none
CN(Cc1c(F)cccc1Cl)c1ccc(S(=O)(=O)N2CCOCC2)cn1	Wee1 stabilizer 12.3 | Wee1 degr conf inactive
Cn1nnnc1SCC(=O)NC1CCCc2ccccc21 (stereo unspecified)	none
CCOC(=O)Cn1nc(C(F)F)c(Br)c1C	none
Cc1ccc(NC(=O)CCC(=O)c2cccs2)c(O)c1	Wee1 stabilizer 15 (no result: Lmaj promast, Arbovirus inh, PKD1 inh) | Wee1 degr conf inactive
CCC(=O)Oc1ccc(C(=O)Nc2ccc([N+](=O)[O-])cc2)cc1	Wee1 stabilizer 11.9 | Wee1 degr conf inactive
Cc1cc(O)c(NC(=O)c2cc([N+](=O)[O-])ccc2Cl)cc1C	Wee1 stabilizer 44.9 | Wee1 degr conf inactive
O=C(COC(=O)CCSc1ccc(Cl)cc1)NCc1ccc(Cl)cc1	none
COc1cccc(/C=N/NC(=O)c2cc3c(OC)c(OC)ccc3[nH]2)c1OC	Lmaj promast 72.7, Wee1 stabilizer 11.6 (no result: Rad51 HR inh) | Wee1 degr conf 10.3
O=C(Cc1ccc(Cl)cc1)Nc1ccc(S(=O)(=O)Nc2cnc3ccccc3n2)cc1	Wee1 stabilizer 11.5 | Wee1 degr conf inactive
CC(=O)c1cccc(NC(=O)N2CCC(c3ccc(C)cc3)C2)c1 (stereo unspecified)	Wee1 stabilizer 14 (no result: Rad51 HR inh) | Wee1 degr conf inactive
CC(=O)c1ccc(NC(=O)c2cc(Cl)sc2Cl)cc1	none
Cn1c(C2=C(O)CN(Cc3ccccc3)C2=N)nc2ccccc21	none (no result: Lmaj promast, Arbovirus inh, PKD1 inh)
O=[N+]([O-])c1ccccc1/C=N/n1c(C(F)(F)F)n[nH]c1=S	Wee1 stabilizer 12.0 | Wee1 degr conf inactive
CCOC(=O)/C(=C/Nc1ccc(F)c(F)c1)[N+](=O)[O-]	none (no result: Lmaj promast, Arbovirus inh, PKD1 inh)
COC(=O)CC1=C(C(=O)OC)[C@@H](c2ccccc2[N+](=O)[O-])C(C#N)=C(N)O1	none (no result: Lmaj promast, Arbovirus inh, PKD1 inh)
Cc1ccc(F)c(NC(=O)c2ccc(Cn3cc(Cl)cn3)cc2)c1	Wee1 stabilizer 11.8 | Wee1 degr conf inactive
Cc1ccccc1NC(=O)Cn1nnc(-c2ccc(CN3CCC(C)CC3)cc2)n1	none (no result: Lmaj promast, Arbovirus inh, PKD1 inh)
COc1ccc(-c2ccc(SCC(=O)Nc3cccc(C(C)=O)c3)nn2)cc1OC	Wee1 stabilizer 12 | Wee1 degr conf inactive
O=C(c1ccc(S(=O)(=O)NCC2CCCO2)cc1)N1CCN(c2ccccc2F)CC1 (stereo unspecified)	Wee1 stabilizer 26.2 | Wee1 degr conf inactive
CCOC(=O)C1(C)C=C(Nc2ccc(NC(C)=O)cc2)C(=O)N1c1ccc(NC(C)=O)cc1 (stereo unspecified)	none (no result: Lmaj promast, Arbovirus inh, PKD1 inh)
C/C(=N/NC(N)=S)c1ccc(Br)s1	none
COc1cc(OC)c(NC(=O)/C=C/C(=O)O)cc1Cl	Wee1 stabilizer 12.2 (no result: Lmaj promast, Arbovirus inh, PKD1 inh) | Wee1 degr conf inactive
CCOC(=O)c1ccccc1NC(=S)N1CC(C)CC(C)C1 (stereo unspecified)	Wee1 stabilizer 14.9 | Wee1 degr conf inactive
Cc1ccc(O)c(NC(=O)c2cc([N+](=O)[O-])ccc2Cl)c1	Wee1 stabilizer 11.0 | Wee1 degr conf inactive
COc1ccc(CNCCNC(=O)c2cccs2)c(OC)c1OC	Wee1 stabilizer 12.3 | Wee1 degr conf inactive
Cc1ccc(C)c(S(=O)(=O)Nc2nc(C)c(C(=O)Nc3ccccc3)s2)c1	Wee1 stabilizer 13.6 (no result: Rad51 HR inh) | Wee1 degr conf inactive
CCn1c(CSc2nc3ccccc3s2)nnc1SCC(N)=O	Wee1 stabilizer 15.6 | Wee1 degr conf inactive
O=[N+]([O-])c1ccc(-c2cnc(SCc3ccccc3Cl)[nH]2)cc1	none
O=C(NCCO)c1cc2ccccc2cc1O	none
C=C(C)CNC(=S)N/N=C/c1c(F)cccc1F	Wee1 stabilizer 14.3 | Wee1 degr conf inactive
S=c1[nH]nc(Cn2cnc3ccccc32)n1-c1ccccc1	none
CC1(C)Nc2ccccc2C(=O)N1NS(=O)(=O)c1ccccc1	Wee1 stabilizer 11.2 | Wee1 degr conf inactive
O=C(NNC(=O)[C@H]1CC=CC[C@H]1C(=O)O)c1ccc(Cl)cc1Cl	none
